Results published in ChEMBL document CHEMBL2150952 (J Med Chem, 2011).

Assays:
Acyl-CoA desaturase 1 [1] = target: T1, Acyl-CoA desaturase 1 (Rattus norvegicus, UniProt P07308); experiment: Inhibition of SCD-1 activity in Sprague-Dawley rat microsome assessed as reduction in [I-14C] stearoyl CoA desaturation by scintillation counting; format: microsomes
T1 sequence (P07308 whole entry): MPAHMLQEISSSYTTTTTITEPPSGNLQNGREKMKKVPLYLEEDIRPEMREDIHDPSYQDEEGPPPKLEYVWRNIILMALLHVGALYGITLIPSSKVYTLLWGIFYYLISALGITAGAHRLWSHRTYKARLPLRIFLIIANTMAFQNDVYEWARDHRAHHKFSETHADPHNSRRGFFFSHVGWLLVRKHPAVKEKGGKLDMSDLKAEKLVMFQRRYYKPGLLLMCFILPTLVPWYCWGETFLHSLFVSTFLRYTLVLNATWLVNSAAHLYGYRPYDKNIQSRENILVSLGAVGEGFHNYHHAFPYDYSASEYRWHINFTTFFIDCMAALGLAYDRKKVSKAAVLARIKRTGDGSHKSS

Acyl-CoA desaturase 1 [2] = target: T1, Acyl-CoA desaturase 1; experiment: Inhibition of SCD-1 activity in Sprague-Dawley rat Hepatocytes expressing organic anion transporting polypeptides assessed as reduction in [I-14C] […] desaturation by scintillation counting; format: cell-based, Hepatocyte
Procedure, shortened: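 Rat hepatocytes (4 × 10^6 cells/mL) were preincubated with compound for 15 min at 37 °C/5% CO2. 14C-stearic acid (final 0.5 μCi/mL) was then added for 1 h with shaking. Cells were washed, hydrolyzed in 2N NaOH at 75 °C for 1 h, acidified and extracted. Radiolabeled oleic and stearic acids were quantified by HPLC with flow scintillation detection. Mean of at least n = 3.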

Acyl-CoA desaturase 1 [3] = target: T1, Acyl-CoA desaturase 1; experiment: Inhibition of rat SCD-1
[4] = Apparent permeability across pig LLC-PK1 cells; format: ADME, cell-based, Sus scrofa
[5] = Oral bioavailability in mouse; format: ADME, organism-based; settings: in vivo
Procedure, shortened: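 Fasted male C57BL6 mice given 2 mg/kg IV and 10 mg/kg PO. Plasma drug levels measured by LC-MS/MS, mean of n = 3 animals, and PK parameters derived from these.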

[6] = Oral bioavailability in rat; format: ADME, organism-based; settings: in vivo
[7] = Oral bioavailability in dog; format: ADME, organism-based, Canis lupus familiaris; settings: in vivo
Liver [8] = experiment: Drug uptake in liver of C57BL6 mouse at 10 mg/kg, po measured 6 hrs post dose; format: ADME, organism-based; design: dose 10 mg/kg, route oral; settings: in vivo
Zone of skin [9] = experiment: Drug uptake in skin of C57BL6 mouse at 10 mg/kg, po measured 6 hrs post dose; format: ADME, organism-based; design: dose 10 mg/kg, route oral; settings: in vivo
[10] = Drug uptake in eye of C57BL6 mouse at 10 mg/kg, po measured 6 hrs post dose; format: ADME, organism-based; design: dose 10 mg/kg, route oral; settings: in vivo
Liver [11] = experiment: Drug uptake in liver of Sprague-Dawley rat at 10 mg/kg, po measured 6 hrs post dose; format: ADME, organism-based; design: dose 10 mg/kg, route oral; settings: in vivo
Zone of skin [12] = experiment: Drug uptake in skin of Sprague-Dawley rat at 10 mg/kg, po measured 6 hrs post dose; format: ADME, organism-based; design: dose 10 mg/kg, route oral; settings: in vivo
[13] = Drug uptake in eye of Sprague-Dawley rat at 10 mg/kg, po measured 6 hrs post dose; format: ADME, organism-based; design: dose 10 mg/kg, route oral; settings: in vivo
[14] = Drug uptake in liver of female rhesus monkey at 5 mg/kg, po measured 6 hrs post dose; format: ADME, organism-based, Macaca mulatta; design: dose 5 mg/kg, route oral; settings: in vivo
[15] = Drug uptake in skin of female rhesus monkey at 5 mg/kg, po measured 6 hrs post dose; format: ADME, organism-based, Macaca mulatta, Zone of skin; design: dose 5 mg/kg, route oral; settings: in vivo
[16] = Drug uptake in eye of female rhesus monkey at 5 mg/kg, po measured 6 hrs post dose; format: ADME, organism-based, Macaca mulatta; design: dose 5 mg/kg, route oral; settings: in vivo
Liver [17] = experiment: Drug uptake in liver of Beagle dog at 5 mg/kg, po measured 6 hrs post dose; format: ADME, organism-based, Canis lupus familiaris; design: dose 5 mg/kg, route oral; settings: in vivo
[18] = Drug uptake in skin of Beagle dog at 5 mg/kg, po measured 6 hrs post dose; format: ADME, organism-based, Canis lupus familiaris, Zone of skin; design: dose 5 mg/kg, route oral; settings: in vivo
[19] = Drug uptake in eye of Beagle dog at 5 mg/kg, po measured 6 hrs post dose; format: ADME, organism-based, Canis lupus familiaris; design: dose 5 mg/kg, route oral; settings: in vivo
Mus musculus [20] = experiment: Antidiabetic activity in po dosed diet-induced obese fasted C57BL6 mouse assessed as increase in glucose clearance administered 1 hr before glucose challenge measured 12 hrs thereafter by OGTT; format: functional; settings: in the assay text read “2 hrs” for “12 hrs”
Procedure, shortened: (§1)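 Male C57/Bl6 mice were kept on a high fat diet for at least 14 weeks from 6 weeks of age, then fasted 16 h. Compound was given orally 1 h before a 2 g/kg oral glucose load.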

Mus musculus [21] = experiment: Antidiabetic activity in diet-induced obese C57BL6 mouse assessed as reduction in glucose AUC at 3 to 7 mg/kg, po administered 1 hr before oral glucose administration measured 2 hrs thereafter; format: functional; settings: dose mg/kg 3-7
Mus musculus [22] = experiment: Antidiabetic activity in diet-induced obese C57BL6 mouse assessed as reduction in glucose AUC at 7 to 10 mg/kg, po administered 1 hr before oral glucose administration measured 2 hrs thereafter; format: functional; settings: dose mg/kg 7-10
Mus musculus [23] = experiment: Antidiabetic activity in diet-induced obese C57BL6 mouse assessed as reduction in glucose AUC at 7 to 30 mg/kg, po administered 1 hr before oral glucose administration measured 2 hrs thereafter; format: functional; settings: dose mg/kg 7-30; procedure, shortened: as §1
Mus musculus [24] = experiment: Antidiabetic activity in diet-induced obese C57BL6 mouse assessed as reduction in body weight gain at 20 mg/kg, po BID; format: functional; design: scale not given: the % may be the effect or the level left
Procedure, shortened: (§2)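 Male C57/Bl6 mice were fed a high fat diet for at least 18 weeks from 6 weeks of age, then given vehicle (1% methocel, bid) for 7 days and randomized by body weight. Oral dosing (qd or bid) ran for 28 days, with n = 8–10/group. Body weight, food intake and skin/eye scores were recorded twice weekly.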

Mus musculus [25] = experiment: Antidiabetic activity in diet-induced obese C57BL6 mouse assessed as reduction in body weight gain at 60 mg/kg, po BID; format: functional; design: scale not given: the % may be the effect or the level left; procedure, shortened: as §2
Mus musculus [26] = experiment: Toxicity in diet-induced obese C57BL6 mouse assessed as reduction in food intake at 20 to 60 mg/kg, po BID; format: organism-based; design: dose 20-60 mg/kg, route oral; settings: in vivo
Procedure, shortened: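 Obese male C57/Bl6 mice after at least 18 weeks of high fat diet and a 7-day vehicle run-in, randomized by body weight. Dosed orally at 20 or 60 mg/kg bid for 28 days (n = 8–10/group). Food consumption monitored twice weekly.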

Mus musculus [27] = experiment: Toxicity in diet-induced obese C57BL6 mouse assessed as adverse effect in skin at 20 to 60 mg/kg, po BID measured within 4 weeks; format: organism-based; design: dose 20-60 mg/kg, route oral; settings: in vivo, 672 h
Procedure, shortened: (§3)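 Male C57/Bl6 mice on high fat diet for at least 18 weeks from 6 weeks of age. Given 7 days vehicle run-in (1% methocel bid), then randomized by body weight and dosed orally at 20 or 60 mg/kg bid for 28 days (n = 8–10/group). Skin (hair loss/lesion) and eye (squint to closure) scored 0–3 twice weekly.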

Mus musculus [28] = experiment: Toxicity in diet-induced obese C57BL6 mouse assessed as adverse effect in eye at 20 to 60 mg/kg, po BID measured within 4 weeks; format: organism-based; design: dose 20-60 mg/kg, route oral; settings: in vivo, 672 h; procedure, shortened: as §3
Mus musculus [29] = experiment: Inhibition of SCD activity in liver of diet-induced obese C57BL6 mouse assessed as reduction in desaturation induces at 20 mg/kg, po BID administered for 4 weeks; format: functional; settings: 672 h
Liver [30] = experiment: Drug level in liver of diet-induced obese C57BL6 mouse at 20 mg/kg, po BID; format: ADME, organism-based; design: dose 20 mg/kg, route oral; settings: in vivo, read-out: Drug uptake
Procedure, shortened: (§4)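 eDIO mice were dosed orally for 4 weeks, either 20 mg/kg bid or 5 mg/kg qd. Liver, Harderian gland and skin were taken at trough at study termination, and compound concentration was measured by LC-MS.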

[31] = Drug level in harderian gland of diet-induced obese C57BL6 mouse at 20 mg/kg, po BID; format: ADME, organism-based; design: dose 20 mg/kg, route oral; settings: in vivo, read-out: Drug uptake; procedure, shortened: as §4

O=C(O)Cn1nnc(-c2cc(N3CCC(Oc4cc(F)ccc4Br)CC3)no2)n1 [MK-8245]
IC50 (Acyl-CoA desaturase 1 [1]): 3 nM | IC50 (Acyl-CoA desaturase 1 [2]): 68 nM | IC50 (Acyl-CoA desaturase 1 [3]): 3 nM | Papp [4]: 3.8 ×10⁻⁶ cm/s | bioavailability [5]: 12% | bioavailability [6]: 28% | bioavailability [7]: 40% | Drug uptake (Liver [8]): Active | Drug uptake (Zone of skin [9]): Active | Drug uptake [10]: Active | Drug uptake (Liver [11]): Active | Drug uptake (Zone of skin [12]): Active | Drug uptake [13]: Active | Drug uptake [14]: Active | Drug uptake [15]: Active | Drug uptake [16]: Active | Drug uptake (Liver [17]): Active | Drug uptake [18]: Active | Drug uptake [19]: Active | ED50 (Mus musculus [20]): 7 mg/kg | inhibition (INH) (Mus musculus [21]): 36% | inhibition (INH) (Mus musculus [22]): 60% | inhibition (INH) (Mus musculus [23]): 89% | Activity (Mus musculus [24]): 5% | Activity (Mus musculus [25]): 5% | Activity (Mus musculus [26]): Non-toxic | Activity (Mus musculus [27]): Non-toxic | Activity (Mus musculus [28]): Non-toxic | inhibition in vivo at 20 mg/kg (Mus musculus [29]): 63% | concentration (Liver [30]): 5000 nM | concentration [31]: 900 nM
